Variants at the floor of the assay were thinned out.
B1: tRNA (parent)
chain: GUUCCGUUGGCGUAAUGGUAACGCGUCUCCCUCCUAAGGAGAAGACUGCGGGUUCGAGUCCCGUACGGAACG

Variants of: B1
Test: yeast fitness relative to wild type (ratio to wild type); higher = fitter; tRNA-Arg(CCU), competitive growth, 37 C, YPD
How it was run: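 Changes in genotype frequencies gave Darwinian fitness relative to wild type. Frequencies were read by 100-nucleotide paired-end sequencing of gene amplicons before and after pooled Saccharomyces cerevisiae strains, carrying tRNA-Arg(CCU) gene variants at the native locus, were competed in YPD at 37°C for 24 hours in six replicates. A genotype was kept only with ≥ 100 starting reads, and estimates < 0.5 were set to 0.5.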

Compared with G18C G67A A69C, G17A C30A is higher in yeast fitness: no more than 0.5 for the first, 0.71 for the second.

Going from G18A G25A A70G to G17A G18A C61A, the yeast fitness falls from 0.54 to no more than 0.5.

First: G18C G50A
Second: G17C A20U U54A C61U
The yeast fitness of the first is higher: 0.609 for the first, 0.546 for the second.

Going from U19C A21G U26G G48C to G18C A20C C22U C31U C61U, the yeast fitness falls from 0.624 to no more than 0.5.

Going from G18A C34G C46A C62U A69C to U19A C61U, the yeast fitness rises from no more than 0.5 to 0.983.

First: U19A C61A
Second: G17U C46A
The yeast fitness of the first is lower: 0.673 for the first, 0.785 for the second.

G17A C31A C33U U59G A65C and U19A C30U C31A G58A G67C cannot be ordered by yeast fitness: no more than 0.5 for the first, no more than 0.5 for the second.

G17C A42C C66U and G17A C22G C33U C62A cannot be ordered by yeast fitness: no more than 0.5 for the first, no more than 0.5 for the second.

First: U16G U59G
Second: U19A U47A G52C
The yeast fitness of the first is higher: 0.78 for the first, no more than 0.5 for the second.

Going from G18A C33G U53A to G18A U54C, the yeast fitness rises from no more than 0.5 to 0.646.

Compared with G17U G25A U28G G58A C66G, U16G U28C is higher in yeast fitness: no more than 0.5 for the first, 0.862 for the second.

First: G17A A42G
Second: U19C A20C A70U
The yeast fitness of the first is higher: 0.732 for the first, 0.65 for the second.

First: U19C A40C G41C
Second: G17A C29G A45G C61U
The yeast fitness of the first is higher: 0.594 for the first, no more than 0.5 for the second.

G17C C24G U28A C30U A65U and U19A C29U G67C A69G cannot be ordered by yeast fitness: no more than 0.5 for the first, no more than 0.5 for the second.

G17C G58C C62U and G17C U28G C29U A37C A65C cannot be ordered by yeast fitness: no more than 0.5 for the first, no more than 0.5 for the second.

Going from G17A A57G to U19C A36G, the yeast fitness rises from 0.906 to 1.01.

Compared with G17A U32C A37G A69C, U19A G39A is higher in yeast fitness: 0.5 for the first, 0.846 for the second.

Going from U19A G39C to U16G G41C A45U G51A C61U A70C, the yeast fitness falls from 0.742 to 0.639.

G17C C22G G52A and G17C G18C G44C U59A cannot be ordered by yeast fitness: no more than 0.5 for the first, no more than 0.5 for the second.

G17C G38C A43C A69U and G18A C30G C34G cannot be ordered by yeast fitness: no more than 0.5 for the first, no more than 0.5 for the second.

Compared with G18C U47C, U16G U26A C34U G50A A69U is lower in yeast fitness: 0.658 for the first, 0.551 for the second.

U19A A20C A21G C30G A43G C55G and G18A U47C A57U cannot be ordered by yeast fitness: no more than 0.5 for the first, no more than 0.5 for the second.

G17A C22G C29U G51C C55G and G17U C30A A43U C66U cannot be ordered by yeast fitness: no more than 0.5 for the first, no more than 0.5 for the second.

G17U A57G A69C and U19A C24A C30G C34U G52C cannot be ordered by yeast fitness: no more than 0.5 for the first, no more than 0.5 for the second.

Going from G17A C22G C27A to G18A C29U U35A A70U, the yeast fitness falls from 0.579 to no more than 0.5.

First: G18A U32C A70G
Second: U19A C30A
The yeast fitness of the first is lower: 0.599 for the first, 0.812 for the second.

G17C U26C C46U A65C and G17C G25A C49A A69U cannot be ordered by yeast fitness: no more than 0.5 for the first, no more than 0.5 for the second.

G18C C24U C30G and U19C A20C C31G A70C cannot be ordered by yeast fitness: no more than 0.5 for the first, no more than 0.5 for the second.

Going from G18C U35A A45C C62U to G18A C24U G56A, the yeast fitness rises from 0.542 to 0.674.

Compared with G18A A40G C62A A65U C66U, G18A U26C is higher in yeast fitness: no more than 0.5 for the first, 0.648 for the second.

Compared with G18C G44A, G18A C24G G56A C66U is lower in yeast fitness: 0.604 for the first, no more than 0.5 for the second.

Compared with G18A A21C C30U, G18A A36C is higher in yeast fitness: no more than 0.5 for the first, 0.503 for the second.

G18C C24G U35C G50C C55G G67C and G18C A42U G48C U64C cannot be ordered by yeast fitness: no more than 0.5 for the first, no more than 0.5 for the second.

First: G18A A70G
Second: G18A A70C
The yeast fitness of the first is lower: 0.646 for the first, 0.74 for the second.

First: U19A U64A
Second: G17A C60U
The yeast fitness of the first is higher: 0.807 for the first, 0.594 for the second.

Compared with G17C, G17U is higher in yeast fitness: 0.7 for the first, 0.851 for the second.

Going from G17A to G18C G23A G25C U35C A37G A43C C55G G68A, the yeast fitness falls from 0.835 to no more than 0.5.

G17A C29U C34A and G17C U54A G56C cannot be ordered by yeast fitness: no more than 0.5 for the first, no more than 0.5 for the second.

Compared with G18C C22G G56A, G17A C30G A40G C60A is higher in yeast fitness: 0.568 for the first, 0.678 for the second.

First: G17C C62G
Second: G18A C29A C49U
The yeast fitness of the first is higher: 0.57 for the first, no more than 0.5 for the second.

Going from G18A C22U C30U C33U A45C to G18A U59A, the yeast fitness rises from no more than 0.5 to 0.76.

Compared with G18A A36G A42U, G18C C34G A45C C66U is higher in yeast fitness: 0.691 for the first, 0.775 for the second.

First: G17C C24U C49U U59A
Second: G18A A20U C34U A36G
The yeast fitness of the first is higher: 0.533 for the first, no more than 0.5 for the second.

Compared with G17A U26C C61U G67A, G18U U26A C66A A70U is higher in yeast fitness: no more than 0.5 for the first, 0.536 for the second.

U19A C30G A40C C62G C66G A69C and G17C A20G A57G C62U cannot be ordered by yeast fitness: no more than 0.5 for the first, no more than 0.5 for the second.

First: G18C C29U C34U A36G G58C
Second: U19C A21G U26G C49U
The yeast fitness of the first is lower: no more than 0.5 for the first, 0.745 for the second.

Going from G18C A65G to U19A C30A A43G C49U G51U C55A, the yeast fitness falls from 0.62 to 0.528.

First: G17A G25A C34U C55G
Second: U19A C22G C24U C33G A36G
The yeast fitness of the first is lower: 0.532 for the first, 0.581 for the second.

First: G17A A69C
Second: G17A A69G
The yeast fitness of the first is lower: 0.721 for the first, 0.813 for the second.

G17C U47G and G18A C34A cannot be ordered by yeast fitness: no more than 0.5 for the first, no more than 0.5 for the second.

Going from G18A C27U C46A to U19A C49U, the yeast fitness rises from 0.528 to 1.03.

Compared with U19A C49A, G18A A21C U32G is lower in yeast fitness: 0.642 for the first, 0.614 for the second.

First: G17C G50C
Second: G17A A21C A42C
The yeast fitness of the first is higher: 0.536 for the first, no more than 0.5 for the second.

G18A C22G C24G and G18A A40G A70C cannot be ordered by yeast fitness: no more than 0.5 for the first, no more than 0.5 for the second.

G18C C22G G38A and G18A U19A C27U G67A cannot be ordered by yeast fitness: no more than 0.5 for the first, no more than 0.5 for the second.

First: U19A G56A
Second: G18C G68C
The yeast fitness of the first is higher: 1 for the first, 0.556 for the second.

G18C A57U G67C and G18C U26A A45G C66G cannot be ordered by yeast fitness: no more than 0.5 for the first, no more than 0.5 for the second.

Compared with G17A U19A A21C G44C, G18A A20U is higher in yeast fitness: no more than 0.5 for the first, 0.721 for the second.

First: G18A A20G
Second: U19C A20U
The yeast fitness of the first is lower: 0.613 for the first, 0.941 for the second.

First: U19A C24G C27U C30A A36G G52C
Second: G18A A65C
The yeast fitness of the first is lower: no more than 0.5 for the first, 0.759 for the second.

First: G17A G63C
Second: G17A G63A
The yeast fitness of the first is lower: 0.579 for the first, 0.744 for the second.

Going from G17A C46G U54C to G18C C31G G44C G48C C66U, the yeast fitness falls from 0.562 to no more than 0.5.

G18C C31G C55G A57C and G17C A43C G51A cannot be ordered by yeast fitness: no more than 0.5 for the first, no more than 0.5 for the second.

G18C G23A G25C A37G A43C U54C C55G G68A and G17A U32A U54C cannot be ordered by yeast fitness: no more than 0.5 for the first, no more than 0.5 for the second.

First: G18C A21U U26C G51C
Second: G17A C24U C31G A65U
The yeast fitness of the first is higher: 0.739 for the first, no more than 0.5 for the second.

G17A A21G U28G C62G and G17C A40G A42C A45U U54C cannot be ordered by yeast fitness: no more than 0.5 for the first, no more than 0.5 for the second.

G18C C24A A36U and G17A C24G C27G C62U G67A cannot be ordered by yeast fitness: no more than 0.5 for the first, no more than 0.5 for the second.

Going from G18C A42U U54A G58C to G17C C29U A37C A69U, the yeast fitness falls from 0.574 to no more than 0.5.

Going from G17C A37U A69C to G17C G41A, the yeast fitness rises from no more than 0.5 to 0.615.

Compared with G17A G56C, G18A C29U C31A is higher in yeast fitness: 0.527 for the first, 0.575 for the second.

G17C U19A C30U A36G A70G and G17C C27G U28C A65U cannot be ordered by yeast fitness: no more than 0.5 for the first, no more than 0.5 for the second.

Compared with G18A U19C, G17A U28C A42C C66U is lower in yeast fitness: 0.79 for the first, no more than 0.5 for the second.

Compared with U19C A37U C62A U64C, U19A G23C C30G U47A is lower in yeast fitness: 0.725 for the first, 0.594 for the second.

Going from G17C C22G C55G C60A to U19A G48A G68C, the yeast fitness rises from no more than 0.5 to 0.626.

Going from G18C C30G U32C A69U to G17A A20G C27G A36C, the yeast fitness rises from no more than 0.5 to 0.609.

Compared with G17A C29U G67A, G17A C34G is higher in yeast fitness: 0.553 for the first, 0.569 for the second.

Going from G17A U32A to G17C C22G C24A C62A C66U, the yeast fitness falls from 0.691 to no more than 0.5.

G18A U19C C27G C61A U64G and G18A A21C C33G A37U U64G cannot be ordered by yeast fitness: no more than 0.5 for the first, no more than 0.5 for the second.

G18A C22U C24G and U19A C31G G44C cannot be ordered by yeast fitness: no more than 0.5 for the first, no more than 0.5 for the second.

G17A C24G C33U A37U and U16G G39C G56C cannot be ordered by yeast fitness: no more than 0.5 for the first, no more than 0.5 for the second.

Going from G17C A20U C66A to G17A A21G U28G, the yeast fitness rises from no more than 0.5 to 0.608.

G17C C46G G68A and G18A G25A C29G C34A cannot be ordered by yeast fitness: no more than 0.5 for the first, no more than 0.5 for the second.

Going from G17A C33A to U19C A36U C62G, the yeast fitness falls from 0.53 to 0.529.

In the case of G17C C22G C24A C62A, the yeast fitness is reported as no more than 0.5.

Source: the RNAGym collection of RNA variant scans (doi:10.1126/science.aae0568)
